Test results from ChEMBL document CHEMBL1126660, “Nonpeptide angiotensin II antagonists: N-phenyl-1H-pyrrole derivatives are angiotensin II receptor antagonists” (J Med Chem, 1993).

Key:
Oryctolagus cuniculus [1] = species: Oryctolagus cuniculus; test: Compound was evaluated for antagonism of angiotensin II induced contraction of rabbit aorta rings.; format: functional; settings: read-out: pA2 (converted)
In short: (§1)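 Paired rabbit aortic rings: control ring given increasing AII concentrations at 30-min intervals; second ring given AII with antagonist added 5 min beforehand. Responses expressed as % of control ring maximal contraction; pD2 for AII from concentration-response curves, pA2 by Schild analysis.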

[2] = target: T1, Type-2 angiotensin II receptor (Rattus norvegicus, UniProt P35351); test: Activity against low affinity Angiotensin II receptor, type 2 was measured from the ability to inhibit [125I]angiotensin II binding to rat uterine membrane
T1 sequence (P35351 whole entry): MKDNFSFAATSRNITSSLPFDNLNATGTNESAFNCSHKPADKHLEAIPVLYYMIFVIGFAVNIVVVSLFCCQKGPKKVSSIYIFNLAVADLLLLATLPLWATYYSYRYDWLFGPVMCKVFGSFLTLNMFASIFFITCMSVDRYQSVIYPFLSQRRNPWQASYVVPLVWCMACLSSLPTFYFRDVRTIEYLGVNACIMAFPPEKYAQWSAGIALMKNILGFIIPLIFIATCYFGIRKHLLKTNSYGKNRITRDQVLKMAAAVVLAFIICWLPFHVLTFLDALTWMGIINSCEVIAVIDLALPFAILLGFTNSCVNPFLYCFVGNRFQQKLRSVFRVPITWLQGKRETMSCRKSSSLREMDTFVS

[3] = target: T2, Type-1 angiotensin II receptor B (Rattus norvegicus, UniProt P29089); test: Activity against high affinity Angiotensin II receptor, type 1 was measured from the ability to inhibit [125I]angiotensin II binding to rat uterine membrane.
T2 sequence (P29089 whole entry): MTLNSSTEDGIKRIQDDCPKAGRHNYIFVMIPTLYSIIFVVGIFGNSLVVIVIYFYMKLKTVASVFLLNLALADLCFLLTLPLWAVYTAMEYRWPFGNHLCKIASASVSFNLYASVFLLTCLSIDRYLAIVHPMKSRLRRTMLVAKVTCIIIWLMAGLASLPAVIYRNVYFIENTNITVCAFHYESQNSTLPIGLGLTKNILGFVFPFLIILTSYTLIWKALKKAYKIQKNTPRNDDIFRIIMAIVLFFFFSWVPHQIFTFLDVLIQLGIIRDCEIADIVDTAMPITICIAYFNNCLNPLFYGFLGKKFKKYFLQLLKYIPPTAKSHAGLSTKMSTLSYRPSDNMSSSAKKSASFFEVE

Oryctolagus cuniculus [4] = species: Oryctolagus cuniculus; test: Evaluated for antagonism of angiotensin II induced contraction of rabbit aorta rings; format: functional; settings: read-out: pA2 (converted); in short: as §1

| IC50 [2] [nM] | IC50 [3] [nM] | SMILES | Kb (Oryctolagus cuniculus [1]) [nM] | Kb (Oryctolagus cuniculus [4]) [nM] |
| --- | --- | --- | --- | --- |
|  |  | CCCCc1nc(Cl)c(CO)n1Cc1ccc(-n2cccc2C(=O)O)cc1 | 1260 |  |
| 220000 |  | CCCCc1nc(CCCC)n(Cc2ccc(-n3ccc(-c4nnn[nH]4)c3)cc2)n1 |  |  |
| 3300 | 170 | CCCCc1nc(Cl)c(CO)n1Cc1ccc(-c2ccccc2C(=O)O)cc1 |  |  |
|  | 6.5 | CCCCc1nc(CCCC)n(Cc2ccc(-c3ccccc3-c3nnn[nH]3)cc2)n1 |  |  |
|  |  | CCCCc1nc(Cl)c(CO)n1Cc1ccc(-c2ccccc2-c2nnn[nH]2)cc1 [LOSARTAN] | 7.94 |  |

| SMILES | IC50 [2] [nM] | IC50 [3] [nM] | Kb (Oryctolagus cuniculus [1]) [nM] | Kb (Oryctolagus cuniculus [4]) [nM] |
| --- | --- | --- | --- | --- |
| CCCCc1nc(CCCC)n(Cc2ccc(-n3c(Cl)cc(Cl)c3-c3nnn[nH]3)cc2)n1 | 810000 | 52 |  | 20 |
